Measured values: ChEMBL document CHEMBL3297645, “Discovery of TD-4306, a long-acting β2-agonist for the treatment of asthma and COPD” (Bioorg Med Chem Lett, 2014)
The source made the active and inactive calls. The calls are words filed in the database; no cut-off is given here.

What was measured:
[1] = target: Beta-3 adrenergic receptor (Homo sapiens, UniProt P13945); test: Agonist activity at human beta3 adrenergic receptor expressed in cells by cAMP accumulation assay; assay type: functional, cell-based
Sequence of Beta-3 adrenergic receptor (P13945 whole entry): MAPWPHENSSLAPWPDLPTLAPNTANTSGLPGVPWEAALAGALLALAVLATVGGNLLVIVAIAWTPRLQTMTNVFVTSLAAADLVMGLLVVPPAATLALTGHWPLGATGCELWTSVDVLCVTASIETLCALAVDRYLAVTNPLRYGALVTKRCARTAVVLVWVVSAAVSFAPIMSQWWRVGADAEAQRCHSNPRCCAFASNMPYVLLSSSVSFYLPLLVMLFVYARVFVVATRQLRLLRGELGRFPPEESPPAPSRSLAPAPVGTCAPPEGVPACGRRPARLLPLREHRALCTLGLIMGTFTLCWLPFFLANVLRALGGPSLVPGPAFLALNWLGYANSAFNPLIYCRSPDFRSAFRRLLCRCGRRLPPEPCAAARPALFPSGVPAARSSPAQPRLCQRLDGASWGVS
Procedure, shortened: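 cAMP accumulation read-out in a recombinant cell line heterologously expressing the human β3-adrenoceptor.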

[2] = target: T1, Beta-2 adrenergic receptor (Homo sapiens, UniProt P07550); test: Agonist activity at human beta2 adrenergic receptor in human BEAS-2B cells by cAMP accumulation assay; assay type: functional, cell-based
T1 sequence (P07550 whole entry): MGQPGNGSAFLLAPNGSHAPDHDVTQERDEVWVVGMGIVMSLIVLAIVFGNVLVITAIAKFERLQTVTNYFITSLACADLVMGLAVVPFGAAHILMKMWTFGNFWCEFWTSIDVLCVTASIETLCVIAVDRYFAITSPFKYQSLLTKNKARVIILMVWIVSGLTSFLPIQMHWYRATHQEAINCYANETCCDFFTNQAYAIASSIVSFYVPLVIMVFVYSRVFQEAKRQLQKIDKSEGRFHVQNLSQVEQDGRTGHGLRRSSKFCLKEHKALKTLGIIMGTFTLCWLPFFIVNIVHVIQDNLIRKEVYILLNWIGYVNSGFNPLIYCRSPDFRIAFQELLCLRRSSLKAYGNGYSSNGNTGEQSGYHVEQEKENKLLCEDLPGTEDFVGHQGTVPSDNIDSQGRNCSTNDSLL

[3] = target: T1, Beta-2 adrenergic receptor; test: Displacement of [3H]dihydroalprenolol from human beta2 adrenergic receptor expressing cell membrane by competition binding assay
[4] = organism: Homo sapiens; test: Selectivity ratio of Ki for human beta1 adrenergic receptor to Ki for human beta2 adrenergic receptor
Procedure, shortened: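 Competition binding used [3H]dihydroalprenolol as tracer on plasma membranes from cells expressing recombinant human β1- or β2-adrenoceptors. Selectivity is the ratio β1 Ki/β2 Ki.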

[5] = target: T1, Beta-2 adrenergic receptor; test: Agonist activity at human beta2 adrenergic receptor expressed in cells by cAMP accumulation assay; assay type: functional, cell-based
[6] = target: Beta-1 adrenergic receptor (Homo sapiens, UniProt P08588); test: Agonist activity at human beta1 adrenergic receptor expressed in cells by cAMP accumulation assay; assay type: functional, cell-based
Sequence of Beta-1 adrenergic receptor (P08588 whole entry): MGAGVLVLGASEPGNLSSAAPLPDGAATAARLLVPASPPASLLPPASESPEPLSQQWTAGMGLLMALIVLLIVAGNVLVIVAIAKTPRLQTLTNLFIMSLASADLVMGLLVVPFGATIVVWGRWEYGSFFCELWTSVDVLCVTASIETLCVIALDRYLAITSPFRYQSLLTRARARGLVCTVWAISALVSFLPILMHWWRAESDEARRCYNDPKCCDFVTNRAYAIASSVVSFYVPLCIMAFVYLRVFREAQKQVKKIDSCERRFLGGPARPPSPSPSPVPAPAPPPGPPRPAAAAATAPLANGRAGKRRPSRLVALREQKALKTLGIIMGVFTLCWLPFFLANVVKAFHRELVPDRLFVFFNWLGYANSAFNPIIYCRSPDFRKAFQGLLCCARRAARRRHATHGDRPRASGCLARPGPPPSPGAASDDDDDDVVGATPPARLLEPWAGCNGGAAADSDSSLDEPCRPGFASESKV

[7] = tested on: Cavia porcellus; test: Bronchoprotection activity against acetylcholine-induced guinea pig bronchoconstriction model at 1 to 100 ug/ml administered as nebulized dosing measured after 72 hrs; assay type: functional, organism-based
Procedure, shortened: (§1)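 Guinea pigs received the compound by nebulizer, and testing took place 72 h after treatment. Pulmonary resistance was measured by head-out plethysmograph in anesthetized, spontaneously breathing animals. Bronchoconstriction was induced by increasing intravenous acetylcholine doses. The ACh dose doubling baseline resistance (PD2) was calculated.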

[8] = organism: Homo sapiens; test: Inhibition of muscarinic receptor (unknown origin) at 1 uM
[9] = target: T2, Muscarinic acetylcholine receptor M2 (Homo sapiens, UniProt P08172); test: Inhibition of muscarinic acetylcholine receptor M2 (unknown origin)
T2 sequence (P08172 whole entry): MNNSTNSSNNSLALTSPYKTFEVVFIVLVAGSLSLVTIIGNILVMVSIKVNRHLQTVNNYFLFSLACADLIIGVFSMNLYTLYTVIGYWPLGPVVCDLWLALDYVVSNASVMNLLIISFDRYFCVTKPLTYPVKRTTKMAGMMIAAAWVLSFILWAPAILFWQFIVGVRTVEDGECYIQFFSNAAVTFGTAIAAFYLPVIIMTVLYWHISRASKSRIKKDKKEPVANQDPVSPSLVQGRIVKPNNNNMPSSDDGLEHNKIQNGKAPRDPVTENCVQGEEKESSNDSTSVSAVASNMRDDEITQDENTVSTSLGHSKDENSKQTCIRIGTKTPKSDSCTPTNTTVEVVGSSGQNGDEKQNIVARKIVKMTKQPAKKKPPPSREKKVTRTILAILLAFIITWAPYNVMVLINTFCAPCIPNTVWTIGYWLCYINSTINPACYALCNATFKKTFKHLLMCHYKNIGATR

[10] = Clearance in dog; assay type: ADME, organism-based, Canis lupus familiaris; settings: in vivo
[11] = Clearance in rat; assay type: ADME, organism-based; settings: in vivo
[12] = tested on: Cavia porcellus; test: Bronchoprotection activity against acetylcholine-induced guinea pig bronchoconstriction model administered as nebulized dosing measured after 72 hrs; assay type: functional, organism-based; procedure, shortened: as §1
[13] = Oral bioavailability in dog; assay type: ADME, organism-based, Canis lupus familiaris; settings: in vivo
[14] = Oral bioavailability in rat; assay type: ADME, organism-based; settings: in vivo
[15] = tested on: Cavia porcellus; test: Bronchoprotection activity against acetylcholine-induced guinea pig bronchoconstriction model at >= 30 ug/ml administered as nebulized dosing measured after 72 hrs; assay type: functional, organism-based; procedure, shortened: as §1
[16] = target: hERG (KCNH2) (Homo sapiens, UniProt Q12809); test: Inhibition of human ERG at 40 nM
Sequence of hERG (KCNH2) (Q12809 whole entry): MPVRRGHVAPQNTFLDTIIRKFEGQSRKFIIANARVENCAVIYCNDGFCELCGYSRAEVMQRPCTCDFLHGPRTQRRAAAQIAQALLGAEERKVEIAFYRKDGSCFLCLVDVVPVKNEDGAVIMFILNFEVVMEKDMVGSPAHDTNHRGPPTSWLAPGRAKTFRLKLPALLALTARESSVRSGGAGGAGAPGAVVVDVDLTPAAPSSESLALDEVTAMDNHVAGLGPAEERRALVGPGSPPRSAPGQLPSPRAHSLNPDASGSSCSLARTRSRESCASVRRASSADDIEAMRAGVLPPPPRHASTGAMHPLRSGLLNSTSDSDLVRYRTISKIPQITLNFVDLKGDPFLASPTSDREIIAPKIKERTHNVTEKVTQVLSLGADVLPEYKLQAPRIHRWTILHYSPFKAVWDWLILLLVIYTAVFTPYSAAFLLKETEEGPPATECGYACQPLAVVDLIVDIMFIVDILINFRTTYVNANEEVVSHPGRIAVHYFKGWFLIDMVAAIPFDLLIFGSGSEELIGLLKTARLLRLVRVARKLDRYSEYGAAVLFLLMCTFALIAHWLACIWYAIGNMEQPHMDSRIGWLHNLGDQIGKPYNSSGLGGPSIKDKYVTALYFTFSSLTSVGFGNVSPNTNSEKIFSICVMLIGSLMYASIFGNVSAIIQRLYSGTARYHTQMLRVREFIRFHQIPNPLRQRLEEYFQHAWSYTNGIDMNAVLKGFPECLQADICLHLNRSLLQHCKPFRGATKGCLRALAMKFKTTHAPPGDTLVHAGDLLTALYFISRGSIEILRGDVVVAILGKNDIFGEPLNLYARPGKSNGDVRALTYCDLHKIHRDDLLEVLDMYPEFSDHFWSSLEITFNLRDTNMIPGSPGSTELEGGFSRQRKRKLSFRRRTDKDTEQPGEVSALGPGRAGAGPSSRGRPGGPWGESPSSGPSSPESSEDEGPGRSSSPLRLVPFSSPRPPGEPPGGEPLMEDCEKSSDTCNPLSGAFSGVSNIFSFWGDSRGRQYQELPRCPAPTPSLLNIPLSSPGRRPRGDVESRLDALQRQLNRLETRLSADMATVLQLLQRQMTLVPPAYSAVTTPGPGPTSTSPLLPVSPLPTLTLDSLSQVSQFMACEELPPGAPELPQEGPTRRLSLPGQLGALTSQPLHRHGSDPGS

[17] = Dissociation constant, pKa of the compound; assay type: physicochemical

Row | EC50 [1] [nM] | EC50 [2] [nM] | Ki [3] [nM] | Ratio Ki [4] | EC50 [5] [nM] | EC50 [6] [nM] | inhibition [8] | Ki [9] [nM] | clearance [10] [mL/min/kg] | clearance [11] [mL/min/kg] | bioavailability [13] [%] | bioavailability [14] [%] | pKa [17] | Structure (SMILES) | Activity [7] | Activity [12] | Activity [15] | inhibition at 0.04 µM [16] [%]
1 | 12.6 | 2.51 | 20 | 26 | 0.501 | 12.6 |  |  |  |  |  |  |  | CC(C)(C)OC(=O)NCCOc1ccc(Nc2ccc(CCNC[C@H](O)c3ccc(O)c4[nH]c(=O)ccc34)cc2)cc1 |  |  |  | 
2 | 39.8 | 0.631 | 5.01 | 95 | 0.158 | 7.94 |  |  |  |  |  |  |  | NCCCOc1ccc(Nc2ccc(CCNC[C@H](O)c3ccc(O)c4[nH]c(=O)ccc34)cc2)cc1 |  |  |  | 
3 | 39.8 | 0.631 | 6.31 | 95 | 0.158 | 7.94 |  |  |  |  |  |  |  | NCCOCCOc1ccc(Nc2ccc(CCNC[C@H](O)c3ccc(O)c4[nH]c(=O)ccc34)cc2)cc1 |  |  |  | 
4 | 39.8 | 0.631 | 5.01 | 85 | 0.126 | 7.94 |  |  |  |  |  |  |  | NCCCCOc1ccc(Nc2ccc(CCNC[C@H](O)c3ccc(O)c4[nH]c(=O)ccc34)cc2)cc1 |  |  |  | 
5 | 63.1 | 1 | 6.31 | 64 | 0.0794 | 6.31 | Active | 631 | 40 | 6.67 | 5 | 1 |  | CC(C)(N)COc1ccc(Nc2ccc(CCNC[C@H](O)c3ccc(O)c4[nH]c(=O)ccc34)cc2)cc1 |  | Dose-dependent effect | Active | 7
6 | 39.8 | 0.501 | 6.31 | 64 | 0.1 | 7.94 |  |  |  |  |  |  |  | NCCOc1ccc(Nc2ccc(CCNC[C@H](O)c3ccc(O)c4[nH]c(=O)ccc34)cc2)cc1 |  |  |  | 
7 |  | 2 | 12.6 | 72 | 0.251 |  |  |  |  |  |  |  |  | CCOc1ccc(Nc2ccc(CCNC[C@H](O)c3ccc(O)c4[nH]c(=O)ccc34)cc2)cc1 |  | inactive |  | 

The remaining lines, values behind:

Row | Structure (SMILES) | EC50 [1] [nM] | EC50 [2] [nM] | Ki [3] [nM] | Ratio Ki [4] | EC50 [5] [nM] | EC50 [6] [nM] | inhibition [8] | Ki [9] [nM] | clearance [10] [mL/min/kg] | clearance [11] [mL/min/kg] | bioavailability [13] [%] | bioavailability [14] [%] | pKa [17] | Activity [7] | Activity [12] | Activity [15] | inhibition at 0.04 µM [16] [%]
8 | CS(=O)(=O)N1CCN(CCOc2ccc(Nc3ccc(CCNC[C@H](O)c4ccc(O)c5[nH]c(=O)ccc45)cc3)cc2)CC1 | 31.6 | 6.31 | 31.6 | 30 | 0.631 | 7.94 |  |  |  |  |  |  |  |  |  |  | 
9 | CC(C)(N)COc1ccc(Nc2ccc(CCNC[C@H](O)c3ccc(O)c4[nH]c(=O)ccc34)cc2)cc1-c1ccccc1 | 7.94 | 0.631 | 1 | 140 | 0.0631 | 1.58 |  |  |  |  |  |  |  |  |  |  | 
10 | O=c1ccc2c([C@@H](O)CNCCc3ccc(Nc4ccc(OCCN5CCOCC5)cc4)cc3)ccc(O)c2[nH]1 | 50.1 | 3.16 | 20 | 41 | 0.316 | 12.6 |  |  |  |  |  |  |  |  |  |  | 
11 | COc1ccc(Nc2ccc(CCNC[C@H](O)c3ccc(O)c4[nH]c(=O)ccc34)cc2)cc1-c1ccccc1CN | 6.31 | 0.794 | 3.16 | 20 | 0.126 | 2.51 |  |  |  |  |  |  |  |  |  |  | 
12 | COc1ccc(Nc2ccc(CCNC[C@H](O)c3ccc(O)c4[nH]c(=O)ccc34)cc2)cc1-c1cccc(CN)c1 | 25.1 | 0.316 | 1.58 | 146 | 0.0794 | 3.98 |  |  |  |  |  |  |  | Active |  |  | 
13 | O=CNc1cc([C@@H](O)CNCCc2ccc(NC[C@H](O)c3ccccc3)cc2)ccc1O [MILVETEROL] | 39.8 |  |  | 2910 |  |  |  |  |  |  |  |  |  |  |  |  | 
14 | CC(C)(N)COc1ccc(Nc2ccc(CCNC[C@H](O)c3ccc(O)c(NC=O)c3)cc2)cc1 | 39.8 | 3.16 | 25.1 | 94 | 0.251 | 6.31 |  |  |  |  |  |  |  |  |  |  | 
15 | O=C(NCCOc1ccc(Nc2ccc(CCNC[C@H](O)c3ccc(O)c4[nH]c(=O)ccc34)cc2)cc1)c1ccccc1 | 12.6 | 1.58 | 10 | 13 | 0.501 | 2 |  |  |  |  |  |  |  |  |  |  | 
16 | O=c1ccc2c([C@@H](O)CNCCc3ccc(Nc4ccc(OCCN5CCNCC5)cc4)cc3)ccc(O)c2[nH]1 | 39.8 | 1.58 | 10 | 116 | 0.126 | 10 |  |  |  |  |  |  | 9.1 |  |  |  | 
17 | COc1ccc(Nc2ccc(CCNC[C@H](O)c3ccc(O)c4[nH]c(=O)ccc34)cc2)cc1-c1ccc(CN)cc1 | 10 | 0.501 | 1.26 | 101 | 0.1 | 2.51 |  |  |  |  |  |  |  | Active |  |  | 
18 | COc1ccc(Nc2ccc(CCNC[C@H](O)c3ccc(O)c4[nH]c(=O)ccc34)cc2)cc1-c1ccccc1 |  |  | 6.31 | 115 |  |  |  |  |  |  |  |  |  | Active |  |  | 
